Measurements of several laboratories.
Target: Mitogen-activated protein kinase 9 (MAPK9, Homo sapiens, UniProt P45984)

SMILES	effect on	technique	tested at	remaining binding
CCC(=O)N[C@@H]1CC[C@H](C(=O)N(C)c2ccc(-c3nc4ccccc4o3)cc2)C1	cell-free assay	competition with immobilised ligand	1 µM	98%
COc1cnc(Nc2cccc(S(N)(=O)=O)c2)nc1N1CCN(c2ccccc2)C(=O)C1	binding	competition with immobilised ligand	1 µM	69%
COC(=O)Nc1nc2ccc(C(=O)c3ccccc3)cc2[nH]1	cell-free assay	competition with immobilised ligand	10 µM	9.6%
Cc1cnc(Nc2ccc(C(=O)N3CCC(N4CCCC4)CC3)cc2)nc1-c1cc2ccccc2s1	binding	competition with immobilised ligand	1 µM	14%
COc1cccc(CNC(=O)c2nc3scc(COCc4ccc(C(=O)O)cc4)c3c(=O)[nH]2)c1	cell-free assay	competition with immobilised ligand	1 µM	97.1%
O=C(NCC1CCOCC1)c1n[nH]cc1NC(=O)c1c(F)cccc1F	binding	competition with immobilised ligand	1 µM	57%
N[C@H]1CCN(c2nccc(-c3cnn4ncccc34)n2)C1	binding		1 µM	100%
C[C@@H]1CN(c2ccc3ncc(-c4ccc5[nH]nc(C6CC6)c5c4)n3n2)C[C@H](C)O1	binding	competition with immobilised ligand	0.5 µM	50%
CN(C(=O)c1ccccc1)c1cc(N(C)c2ccc3c(c2)CCc2ccc(C(=O)NCCN4CCOCC4)cc2C3=O)ccc1F	cell-free assay	competition with immobilised ligand	1 µM	100%
O=C(NCCCN1CCOCC1)c1ccc(Nc2nccc(-c3cc4ccccc4s3)n2)cc1	binding	competition with immobilised ligand	1 µM	33%
NS(=O)(=O)c1cc(NC(=O)C2(c3ccccc3Cl)CC2)ccc1Oc1cccc(Cl)c1	cell-free assay	competition with immobilised ligand	1 µM	100%
c1cnn2ncc(-c3ccnc(N4CCC45COC5)n3)c2c1	binding		1 µM	44%
FC(F)(F)Oc1cccc(-c2cnc3ccc(-c4ccncc4)nn23)c1	cell-free assay	competition with immobilised ligand	5 µM	76%
C[C@@H]1CCN(c2nccc(-c3cnn4ncccc34)n2)C1	binding		1 µM	64%
CCS(=O)(=O)c1cc2cc(C[C@@](O)(CC(C)(C)c3ccc(F)cc3C(N)=O)C(F)(F)F)[nH]c2cn1	cell-free assay	competition with immobilised ligand	1 µM	84%
O=C(NCCCN1CCOCC1)c1ccc(Nc2ncc(Cl)c(-c3ccc(Cl)s3)n2)cc1	binding	competition with immobilised ligand	1 µM	11%
CC1=C(C#N)C(c2ccc3c(c2)c(NC(=O)c2ccccc2C)nn3C)C(C#N)=C(C)N1	cell-free assay	competition with immobilised ligand	1 µM	73%
CN(CCCC(F)(F)F)c1nccc(-c2cnn3ncccc23)n1	binding		1 µM	90%
CC(C)(C)c1ccc(-c2nc(CBr)nn2-c2cccc(O)c2)cc1	cell-free assay	competition with immobilised ligand	10 µM	46%
CN(C)c1nccc(-c2cnn3ncccc23)n1	binding		1 µM	55%
COc1ncc2cc3ccccc3nc2c1C#N	cell-free assay	competition with immobilised ligand	5 µM	100%
CN(C)c1nccc(-c2cnc3ncccn23)n1	binding		1 µM	60%
CNC(=O)Nc1ccc2c(c1)[C@@]1(CC2)OC(=O)N(CC(=O)N(Cc2ccc(F)cc2)[C@@H](C)C(F)(F)F)C1=O	cell-free assay	competition with immobilised ligand	1 µM	69%
